Screens (PubChem BioAssay)
Sampled rows, rich in hits. Any-hit rate of the full collection: about 1.3%.
procasp7 counter: procaspase-7 activators, primary screen, counter-screen for procaspase-3 activator project, biochemical, absorbance, HTS, human | Caspase-7 (Homo sapiens), P55210 | recombinant procaspase-7, Ac-DEVD-pNA absorbance 405 nm; D23A/D198A/D206A triple mutant, cannot self-cleave; scale: DMSO 0, 5 µM enzyme 100 | activation, % at 8.5 µM | actives 0.093% (n = 330,000) | AID 463210, 2010;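 active means percent activation above the screen-wide mean plus 3 SD, cut at about 25% in these data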
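System: Uncleavable procaspase-7 mutant enzyme; Amount: 2 µM procaspase-7 mutant as dispensed; Schedule: 1 h compound preincubation, 2 h substrate cleavage, 25 °C; Measured by: 405 nm absorbance of p-nitroaniline; Evaluation: percent activation from buffer-corrected 0–120 min absorbance change; Control set: low DMSO alone, high DMSO plus 5 µM PC-7.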
proCasp3 act: activators of human procaspase-3 D3A mutant, primary screen, biochemical, absorbance, PC-3 D3A mutant, single concentration | recombinant procaspase-3 D3A, Ac-DEVD-pNA absorbance 405 nm | activation, % at 8.5 µM | actives 0.11% (n = 330,000);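 active means activation above the mean of all tested compounds plus 3 SD, cut at about 21% in these data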;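 further: 0% = DMSO alone and 100% = DMSO wells spiked with extra 5 µM PC-3 D3A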
Target sequence (P42574 whole entry D9A/D28A/D175A): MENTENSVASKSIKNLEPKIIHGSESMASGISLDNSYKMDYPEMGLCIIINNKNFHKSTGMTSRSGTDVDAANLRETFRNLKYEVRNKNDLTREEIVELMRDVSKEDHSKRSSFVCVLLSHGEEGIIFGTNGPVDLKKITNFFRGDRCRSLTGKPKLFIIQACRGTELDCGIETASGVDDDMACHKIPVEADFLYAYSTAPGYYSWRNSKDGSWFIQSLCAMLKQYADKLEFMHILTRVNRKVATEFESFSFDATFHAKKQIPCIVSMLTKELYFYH
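Compound: 8.5 µM single point, 0.8% DMSO / Material: Autoprocessing-dead procaspase-3 D3A mutant enzyme / Timing: 1 h preincubation plus 2 h reaction at 25 °C / Medium: Zinc-free HEPES/NaCl buffer with 0.01% Triton X-100 at pH 7.4 / Technique: 405 nm absorbance of p-nitroaniline, reads at 0 and 120 min / Repeats: one well per compound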
VLA-4 inh: inhibition in human VLA-4 binding assay, primary screen, VLA-4 allosteric modulator project, MLPCN library, flow cytometry, VLA-4 expressing cells | AID 2557, 2010 | inhibition, % (about 7 µM as worked out from the volumes in the protocol) | ligand binding flow cytometry | actives 0.2% (n = 330,000); in the data active means inhibition above about 50%
JMJD2C inh: inhibitors of GASC-1 histone demethylase, primary screen, biochemical, fluorescence, DELFIA europium | Lysine-specific demethylase 4C (Homo sapiens), Q9H3R0 | GST-JMJD2C(1-420) H3K9me3 demethylation | inhibition, % at 2.35 µM | actives 0.069% (n = 330,000) | AID 2099, 2009;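 active means more than half of a compound's replicate wells show inhibition beyond 50%, single wells judged on their own value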;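 further: signal counts dimethyl H3K9 product captured on neutravidin plate; 0% = median of DMSO wells and 100% = 0.3 times that DMSO median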
Target sequence (Q9H3R0 1-420 limits assumed): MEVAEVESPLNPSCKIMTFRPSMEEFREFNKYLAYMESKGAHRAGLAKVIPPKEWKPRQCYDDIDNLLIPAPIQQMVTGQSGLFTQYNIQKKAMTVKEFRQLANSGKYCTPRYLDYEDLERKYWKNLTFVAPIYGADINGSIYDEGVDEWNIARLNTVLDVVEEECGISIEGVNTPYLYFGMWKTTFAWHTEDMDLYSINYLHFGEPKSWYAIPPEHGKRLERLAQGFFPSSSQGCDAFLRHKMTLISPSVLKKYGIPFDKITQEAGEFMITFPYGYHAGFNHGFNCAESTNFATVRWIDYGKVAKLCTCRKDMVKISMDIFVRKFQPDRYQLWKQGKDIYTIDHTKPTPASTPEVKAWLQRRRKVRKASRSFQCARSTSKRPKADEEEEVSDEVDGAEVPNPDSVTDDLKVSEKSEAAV
Hep lipid drop: inhibitors of hepatocyte lipid droplet formation, primary screen, imaging, high-throughput imaging, BODIPY stain. AML12 mouse hepatocytes, oleate lipid droplets. inhibition, % at 6.5 µM. actives 0.4% (n = 240,000);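 active means lipid droplet intensity inhibited by at least 50%, with more than 500 cells counted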
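Assay system: AML12 hepatocytes (mouse) / Also added: 100 µM oleic acid challenge / Times: overnight treatment with compound plus oleate / Detection: high-content imaging of BODIPY-stained droplets and DAPI nuclei / Evaluation: % inhibition of lipid droplet signal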
GRK2 aptamer HTS: compounds blocking aptamer binding on GRK2 – biochemical, human GRK2, bead flow cytometry, HTS, primary screen | actives 0.59% (n = 330,000) | FAM-aptamer displacement from GRK2 | inhibition of aptamer binding, % at 10 µM | Beta-adrenergic receptor kinase 1 (Homo sapiens), P25098 | AID 488847, 2010;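 active means inhibition of aptamer binding above 40%, roughly 3 SD of noise, on plates passing a quality check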;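 further: median bead fluorescence of bound FAM aptamer so fluorescent compounds give negative values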
The depositor's hits bear a star; / = no result given.

SMILES | procasp7 counter | proCasp3 act | VLA-4 inh | JMJD2C inh | Hep lipid drop | GRK2 aptamer HTS
Cc1cc(C)nc(NN2C(=O)/C(=C/c3ccc(O)cc3)SC2=S)n1 | -18.2 | 3.8 | -5.7 | -0.3 | / | 84.0*
COC(=O)c1ccc(N(CC(=O)NC2CCCC2)C(=O)c2ccc(C)s2)cc1 | -10.0 | 1.8 | -2.7 | 10.6 | -19.5 | 1.0
CCn1nc(C(=O)Nc2cccc3ccccc23)c(Cl)c1Cl | -4.0 | -5.8 | 7.3 | -10.3 | / | 0.0
Cc1cc(C)cc(NC(=O)CSCc2cc(=O)n3ccsc3n2)c1 | -4.3 | 6.0 | 16.9 | 3.4 | -2.5 | 0.0
COc1ccc(CN2C3CCCC2CC(NC(=O)/C=C/c2ccccc2)C3)cc1 (stereo unspecified) | 6.6 | -1.7 | 2.1 | -12.5 | 14.7 | 0.0
C[C@@H](C(=O)N1CCN(Cc2ccc3c(c2)OCO3)CC1)n1nnc2ccccc2c1=O | 9.7 | 9.5 | 3.6 | 4.6 | -5.9 | 2.0
Nc1nc(-c2ccccc2)c(N=Nc2ccc(Cl)cc2)s1 | -2.9 | -2.2 | 26.2 | 2.5 | 92.7* | 2.0
CCc1nnc(N/N=C/c2cc(Br)c(O)cc2O)n1N | -10.7 | -3.6 | 1.1 | 58.2* | 1.9 | 0.0
CSc1ccc(C=NNc2ccc(S(=O)(=O)Nc3ccccc3C(=O)O)cc2[N+](=O)[O-])cc1 | 0.0 | -1.4 | -0.6 | 103.3* | / | 0.0
Cc1noc(C(C)C)c1C(=O)Nc1ccc(-c2nnc3n2CCCCC3)cc1 | 10.5 | 1.0 | 9.5 | 10.3 | / | 0.0
C=C(C(=O)Oc1ccccc1C(C)(C)C)c1ccccc1 | 12.9 | 7.2 | 54.9* | 4.4 | / | 0.0
COc1ccc(C(=O)O/N=C(\C)c2cnccn2)cc1 | 0.7 | 7.8 | 7.3 | 57.0* | 4.6 | 0.0
C[C@@H](c1ccccc1)N1C[C@H]2CCCN2c2cc(Br)ccc2S1(=O)=O | 9.2 | 1.8 | / | / | / | 41.0*
CCC(C)NC(=O)c1ccc2c(c1)N(Cc1ccccc1)C(=O)CS2 (stereo unspecified) | -4.5 | -4.3 | 9.8 | -13.9 | 3.0 | 0.0
CCCOc1ccccc1/C=C(\C#N)C(=O)Nc1cccc(C)n1 | -11.5 | 1.9 | 6.1 | 6.5 | 3.9 | 2.0
CCc1noc(C)c1C(=O)N(CC)CC(=O)Nc1cc(Cl)ccc1C | -1.2 | 3.8 | -4.9 | 2.9 | / | 0.0
CCN1C(=O)/C(=C/c2ccc(N3CCCC3)cc2)NC1=S | -21.1 | -30.2 | -217.7 | 1.4 | 64.8* | 0.0
O=C(Cc1csc(N2CCOCC2)n1)N/N=C/c1ccccc1C(=O)O | 2.2 | -5.6 | -2.2 | -0.1 | 2.3 | 0.0
O=C1CCCC2=C1C(c1ccc(OS(=O)(=O)c3ccc(Cl)cc3)cc1)C1=C(CCCC1=O)O2 | 2.0 | -2.1 | 7.7 | 56.9* | / | 2.0
O=C(c1ccccc1NS(=O)(=O)c1cccc([N+](=O)[O-])c1)N1CCOCC1 | 7.4 | 26.2* | -0.3 | -0.9 | / | 0.0
COc1ccccc1/C=C/C(=C1/C(=O)N(c2ccccc2)N=C1C)c1ccc(C)cc1 | 5.5 | 2.6 | 9.7 | -4.2 | 52.6* | 3.0
CC(=O)Nc1ccc2nc(-c3cccs3)[nH]c2c1 | 9.4 | 12.5 | 93.6* | 2.3 | / | 4.0
COc1ccc(Br)cc1/C=C1\Oc2ccccc2NC1=O | -2.2 | 4.3 | 0.1 | -6.8 | -14.1 | 0.0
O=C1c2ccccc2-c2onc3c(Oc4ccccc4)cc(O)c1c23 | / | / | / | / | 55.9* | /
O=[N+]([O-])c1cccc(-c2cn3nc(-c4ccccc4)c(-c4ccccc4)nc3n2)c1 | 6.9 | 2.4 | -2.7 | -1.5 | 19.1 | 14.0
SMILES | procasp7 counter | proCasp3 act | VLA-4 inh | JMJD2C inh | Hep lipid drop | GRK2 aptamer HTS
COc1ccc(-c2nc(-n3c(C)c(C(C)=O)c(C(C)=O)c3C)sc2C)cc1 | -8.7 | -0.5 | -5.4 | 0.5 | / | 78.0*
O=C(Cn1cnc([N+](=O)[O-])c1)c1ccc(Cl)cc1 | 4.4 | 4.4 | 1.3 | -0.8 | / | 2.0
CCc1ccc(NC(=O)CS(=O)CC(=O)Nc2ccc(N3CCOCC3)cc2)cc1 (stereo unspecified) | 7.2 | -8.2 | 16.8 | 5.8 | -6.1 | 0.0
Cc1ccc(-c2nn(-c3ccccc3)cc2C2CC(c3ccccc3)=NN2C(=O)CCC(=O)O)cc1 (stereo unspecified) | -8.6 | 1.4 | 3.6 | 18.1 | 6.8 | 1.0
CC1=NN(c2nc3ccccc3s2)C(O)(C(F)(F)F)C1 (stereo unspecified) | 5.5 | 8.0 | 25.1 | -0.7 | 2.5 | /
O=C1N/C(=N\c2ccccn2)SC1Cc1ccc(Cl)cc1 (stereo unspecified) | 0.2 | -3.0 | 13.7 | 3.5 | -0.2 | 5.0
NS(=O)(=O)c1ccc(N2N=C(c3ccc(Br)cc3)CC2c2ccc(F)cc2)cc1 (stereo unspecified) | 20.2 | 3.1 | 17.9 | -4.1 | -18.2 | 3.0
COC(=O)C1CCN(C(=O)c2cc(-c3ccco3)nc3ccccc23)CC1 | -28.3 | -16.1 | -10.9 | 5.5 | / | 76.0*
Nc1ccc(O)c(-c2nc3ccccc3s2)c1 | -3.7 | 6.3 | -6.1 | 2.5 | / | 0.0
CC1SC(c2ccc(F)cc2)N(CCc2ccccc2)C1=O (stereo unspecified) | -8.7 | -4.8 | 5.2 | -19.9 | -37.9 | 0.0
COc1cc(/C=N/NC(=O)c2ccc3ccccc3c2)ccc1Oc1ccc([N+](=O)[O-])cn1 | 0.0 | -10.8 | 9.2 | -1.4 | 55.5* | 0.0
O=c1cc(NC2CCCCCC2)[nH]c(=O)[nH]1 | 10.2 | -3.7 | 3.2 | 54.2* | -0.6 | 0.0
O=C(O)c1cnn(-c2nc(-c3ccc(Br)cc3)cs2)c1C(F)(F)F | 3.8 | 2.2 | 1.3 | -3.1 | / | 1.0
Cc1cccc(NC(=O)c2ccc(Cl)nc2)n1 | 3.1 | -2.0 | -16.9 | 0.1 | -7.5 | 0.0
CC(=O)NCCc1c(C)n(Cc2ccccc2)c2ccccc12 | -7.1 | 1.2 | 3.3 | -7.2 | -3.8 | 0.0
CCCn1nnnc1SCC(=O)NCc1ccc2c(c1)OCO2 | -2.2 | 1.8 | -13.1 | 62.3* | / | 2.0
COc1cccc(C2C(C(=O)Nc3nc4ccccc4s3)=C(C)NC3=C2C(=O)CC(C)(C)C3)c1OC (stereo unspecified) | 22.7 | 45.1* | 4.7 | -8.9 | / | 1.0
